Tested on: Vaccinia virus
Experiment: Antiviral activity against Vaccinia virus infected in HEL cells assessed as inhibition of virus-induced cytopathogenicity
Format: functional, organism-based
Settings: Orthopoxvirus vaccinia
Outline: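 Confluent HEL, Vero or HeLa monolayers were infected with 100 CCID50 of virus while exposed to fivefold serial dilutions of compound. Virus-induced cytopathicity was scored when it reached completion in untreated infected controls. The EC50 is the concentration that inhibits cytopathicity by 50%.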

| SMILES | EC50 [µM] |
| --- | --- |
| Nc1nc2c(sc3ncn([C@H]4C[C@H](O)[C@@H](CO)O4)c32)c(=O)[nH]1 | > 100 |
| Nc1ncnc2c1sc1ncn([C@H]3C[C@H](O)[C@@H](CO)O3)c12 | > 20 |
| NC(=O)c1ncn([C@@H]2O[C@H](CO)[C@@H](O)[C@H]2O)n1 [RIBAVIRIN] | > 250 |

— ChEMBL document CHEMBL2021796, “Synthesis and biological evaluation of a series of thieno-expanded tricyclic purine 2'-deoxy nucleoside analogues” (Bioorg Med Chem, 2012)
